# Source: PubChem (Broad Institute)
# Only some compounds are listed: those with a hit (about 3.4% of all), similar ones and a draw of the others.
# MLL AF4-AF9 inh: MLL-AF4/AF9 protein interaction inhibition; AlphaScreen, biotin-AF4 peptide binding to FLAG-AF9; 350,000 compounds, 0.47% hits; inhibition, % at 10 µM; P42568;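 active = every replicate reaching a set inhibition limit, whatever the replicate mean, cut at about 25% in these data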;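 note: 0% = plate neutral control median and 100% = total signal loss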
# ERAP1 inh: ERAP1 (human) enzyme inhibition. Q9NZ08. recombinant ERAP1, Leu-AMC fluorescence, 60 min. inhibition, % at 10.7 µM. 340,000 compounds, 0.15% hits;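 active = mean replicate inhibition of at least 30%, or all replicates individually reaching that 30% level; inactive = mean below 30% and not every replicate reaching it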;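 note: 0% = neutral control wells and 100% = L-leucinethiol positive control wells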
# E-sel inducer: E-selectin induction on HUVECs. HUVEC E-selectin immunofluorescence imaging; normalized: neutral wells 0, TNF-alpha wells 100. 260,000 compounds, 0.37% hits. activation, % at 7.58 µM. P16581;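 active = mean E-selectin-positive cell signal at least 10% of the positive control, reached in at least 60% of replicates, without over 20% cell loss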
# Target sequence (P16581 whole entry, looked up): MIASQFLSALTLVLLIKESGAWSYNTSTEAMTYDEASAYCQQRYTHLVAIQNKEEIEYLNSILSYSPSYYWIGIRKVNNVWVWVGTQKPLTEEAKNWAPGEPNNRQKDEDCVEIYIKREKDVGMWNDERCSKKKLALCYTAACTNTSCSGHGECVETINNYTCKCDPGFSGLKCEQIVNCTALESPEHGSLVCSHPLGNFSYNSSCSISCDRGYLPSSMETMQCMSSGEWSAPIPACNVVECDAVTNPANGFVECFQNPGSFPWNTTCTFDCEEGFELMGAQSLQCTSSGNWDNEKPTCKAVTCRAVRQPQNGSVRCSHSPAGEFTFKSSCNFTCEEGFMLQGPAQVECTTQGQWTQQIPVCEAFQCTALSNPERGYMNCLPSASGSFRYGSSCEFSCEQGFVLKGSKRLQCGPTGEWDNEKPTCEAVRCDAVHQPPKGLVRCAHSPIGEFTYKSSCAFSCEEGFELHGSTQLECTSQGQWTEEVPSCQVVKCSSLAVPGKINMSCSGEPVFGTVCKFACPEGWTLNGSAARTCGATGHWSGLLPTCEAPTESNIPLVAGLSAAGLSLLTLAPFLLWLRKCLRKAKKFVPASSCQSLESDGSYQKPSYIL
#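 Test system – human umbilical vein endothelial cells (HUVEC), E-selectin induction · Input – 3,000 HUVEC seeded per well · Buffer or medium – EGM-2, gelatin · Compound dosing – single-point compound dose · Detection – immunofluorescence imaging · Measure – percent E-selectin-positive cells · Controls – TNF-alpha high, DMSO low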
# S100A4 inh HTS: inhibitors of human S100A4 binding to myosin IIA peptide; P26447; AID 652163; 360,000 compounds, 0.14% hits; inhibition, % at 10.7 µM; S100A4/TAMRA-MyoIIA peptide fluorescence polarization;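 active = mean inhibition of at least 70% across replicates, with every replicate also reaching that level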
#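 Test system: S100A4 monomer protein; Medium: HEPES pH 7.2 with CaCl2, KCl, NaCl, DTT, Triton; Probe or stimulus: TAMRA-labelled myosin IIA heavy-chain peptide probe, 5 nM; Doses: one dose per compound; Times: polarization read 5 min after assay mix addition, stable 5–60 min; Benchmarks: neutral control DMSO, positive control TFP.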
# Ecoli rRNA inh: inhibits bacterial ribosomal RNA function over humanized ribosomes; E. coli WT GFP vs humanized-ribosome RFP mutants, fluorescence, 24 h; stronger effect = lower value; DMSO median 0, no signal -100; GFP signal change (wild-type ribosome), % (test concentration not listed); 350,000 compounds, 1.6% hits; AID 720706;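 active = significant combined selectivity score with lowered wild-type GFP, culture density cut under 30%, mutant RFP and density less affected; inactive = any of these conditions unmet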
# SIRT5 inh: blocks human SIRT5 desuccinylation of peptide; inhibition, % at 15 µM; Purified SirT5, succinyl-peptide AMC, trypsin-coupled fluorescence; 330,000 compounds, 1.1% hits; Q9NXA8; in the data active = inhibition above about 15%
# Active calls of the source: *; nt = no result shown; ! = not confirmed by another sample.
SMILES,MLL AF4-AF9 inh,ERAP1 inh,E-sel inducer,S100A4 inh HTS,Ecoli rRNA inh,SIRT5 inh
O=C(Nc1ccccc1F)N[C@@H]1CC[C@@H](CCNS(=O)(=O)c2ccccc2)O[C@H]1CO,-3,7,0,0,-3,1
Cc1c(O)ccc(/C(Cc2ccc3ccccc3n2)=N\N)c1O,nt,7,nt,-6,-25*,-1
CN1CCCC1CCNc1ccc2c(=O)c3ccccc3oc2c1 (centres undefined),-12,180*,0,0,-15,-160
CCC[N+]1(CC#CC2(O)CCCCC2)CCOCC1,-2,85*,nt,5,30,nt
Cc1cccc(-c2nc(C#N)c(NCC3CCCO3)o2)c1 (centres undefined),-4,1,nt,-2,nt,-7
CCC(=O)N1CC2(CCN(C(=O)NC(C)C)CC2)c2c(n(C)c3cc(OC)ccc23)[C@H]1CO,nt,nt,0,24,-1,-3
C[C@H](CO)N1C[C@H](C)[C@H](CN(C)C(=O)Nc2ccc(F)cc2)Oc2ccc(NC(=O)Nc3ccccc3)cc2C1=O,4,-1,-3,-1,-5,-3
COc1ccc(S(=O)(=O)N(C)C[C@H]2Oc3cc(C#CC4CC4)ccc3S(=O)(=O)N([C@@H](C)CO)C[C@@H]2C)cc1,4,3,1,-7,-4,22*
O=C(Nc1ccc(F)cc1)N1C[C@H]2[C@@H](c3ccccc31)[C@@H](CO)N2C(=O)c1ccccc1F,-4,1,0,2,0,3
O=S(=O)(c1cnc(Cl)c(Cl)c1)N1CCc2ccccc21,-3,5,nt,0,-33*,0
COc1ccccc1-c1ccc2c(c1)O[C@@H](CN(C)Cc1ccc3c(c1)OCO3)[C@@H](C)CN([C@@H](C)CO)S2(=O)=O,6,0,nt,13,1,21*
COC(=O)C[C@@H]1CC[C@H]2[C@@H](COc3ccc(NC(=O)c4cccc(OC)c4)cc3C(=O)N2C)O1,1,2,0,-21,4,4
CCc1ccc(NC(=O)COC(=O)CCCC2=NS(=O)(=O)c3ccccc3N2)cc1,-1,-3,0,-4,-17*,-7
CCOC(=O)/C(=N/Nc1ccc(OC)cc1)Sc1nnc(CCc2ccccc2)n1-c1ccccc1,-7,-1,nt,-3,-13,22*
CCCNC(=O)N(C)C[C@H]1Oc2cc(C3=CCCC3)ccc2S(=O)(=O)N([C@@H](C)CO)C[C@H]1C,-2,nt,0,-6,-1,4
COc1ccccc1N1CCN(C(=O)CSc2nc3ccccc3[nH]2)CC1,-12,5,nt,-1,-41*,-1
Cc1c(C(=O)OCC(=O)N(C)c2ccccc2)oc2ccccc12,-3,-3,1,-1,-28*,-3
COc1ccc(S(=O)(=O)Nc2ccc3c(c2)C(=O)N([C@@H](C)CO)C[C@H](C)[C@@H](CN(C)C(=O)Nc2cccc4ccccc24)O3)cc1,-1,0,80*,-1,-3,2
C[C@H]1CN([C@@H](C)CO)C(=O)c2cccc(NC(=O)Nc3ccc(C(F)(F)F)cc3)c2O[C@H]1CN(C)Cc1ccc(-c2ccccc2)cc1,2,5,0,-2,5,2
Cc1ccccc1Cn1c(C)nc2ccccc21,-1,-3,nt,-11,-8,-3
CCCC(=O)Nc1ccc2c(c1)OC[C@@H](C)N(Cc1cncnc1)C[C@@H](C)[C@@H](OC)CN(C)C2=O,44*,4,0,4,-1,3
COCCn1c(-c2cccs2)csc1=Nc1cccnc1,8,nt,1,3,0,nt
CC(C)CC1C(=O)N(Cc2cn(CC3CCCCC3)nn2)CCS(=O)(=O)N1Cc1ccc(-c2ccc(Cl)c(Cl)c2)cc1 (centres undefined),1,23,-1,0,16,19*
CCCN(C)C[C@H]1Oc2cc(C#CCC3CCCC3)ccc2S(=O)(=O)N([C@H](C)CO)C[C@@H]1C,2,-1,nt,-1,nt,19*
Cc1ccc(-c2ccc([C@@H]3[C@@H](CO)N4C(=O)CN(C(=O)Cc5ccccn5)C[C@@H]34)cc2)cc1,-1,nt,0,9,9,2
SMILES,MLL AF4-AF9 inh,ERAP1 inh,E-sel inducer,S100A4 inh HTS,Ecoli rRNA inh,SIRT5 inh
CC(C)CC#Cc1ccc([C@@H]2[C@@H](CO)N3C(=O)CN(C(=O)c4ccccn4)C[C@H]23)cc1,2,1,0,-5,7,33*
CN(C)CCCCCCNC(=O)[C@@H]1C[C@@H]2C(=O)NCC(=O)N2[C@@H]1c1cccc(OCCO)c1,-5,-1,nt,-5,nt,18*
C[C@H]1CN([C@@H](C)CO)C(=O)c2cc(C#CC3CCCCC3)cnc2O[C@H]1CN(C)S(C)(=O)=O,-1,0,1,-3,4,3
CCCC(=O)NC(=S)Nc1cccc(NC(=O)c2ccccc2)c1,-2,4,nt,-3,12,0
CCOc1ccccc1NC(=O)c1c(NC(=O)CCC(=O)O)sc2c1CCCCC2,-25,4,nt,-19,-19,2
C=CCn1cc(C(=O)NCCCOC)c(=O)c2cc(S(=O)(=O)N(CC)CC)ccc21,nt,nt,-1,nt,nt,nt
COc1ccccc1N1CCN(/N=C/c2ccc(O)c(O)c2)CC1,17,-5,nt,-1,13,3
O=C(NNc1nc2cc3c(cc2s1)OCCO3)c1ccccc1,1,0,0,1,-27*,-9
C[C@@H]1CCCCO[C@@H](CN(C)S(=O)(=O)c2cccs2)[C@H](C)CN([C@H](C)CO)C(=O)c2cc(NC(=O)Nc3ccc(F)cc3)ccc2O1,-4,-3,1,-17,4,17*
Cc1noc(C)c1NC(=O)N(C)C[C@H]1Oc2ccc(NS(=O)(=O)c3cn(C)cn3)cc2CC(=O)N([C@H](C)CO)C[C@H]1C,1,4,nt,-1,2,1
CCc1ccc(C(=O)c2cc3ccc(O)cc3oc2=O)cc1,1,-7,0,-9,-12,0
C=C1[C@@H](O)[C@H](Cc2ccccc2)N(Cc2ccccc2Br)S1(=O)=O,nt,-3,4,-3,-23*,nt
CNC[C@@H]1Oc2ccc(NS(=O)(=O)c3cn(C)cn3)cc2C(=O)N([C@H](C)CO)C[C@H]1C,-4,-2,21,15,0,-3
CC(=O)c1ccc(OCc2cc(C(=O)N3CCCCC3c3cccnc3)no2)cc1 (centres undefined),5,1,0,2,-28*,-2
C[C@@H]1CN([C@@H](C)CO)C(=O)c2cc(-c3cccnc3)cnc2O[C@H]1CN(C)C(=O)Nc1ccc2c(c1)OCO2,-4,-1,-1,-8,2,32*
Cc1ccc2oc(-c3cccc(N)c3)nc2c1,-2,0,1,-3,-23*,-18
CC(C)NC(=O)Nc1ccc2c(c1)C(=O)N([C@@H](C)CO)C[C@H](C)[C@H](CN(C)C(=O)CCC(F)(F)F)OCCCC[C@H](C)O2,0,0,0,2,1,3
COc1ccc([C@H]2CN(CCc3ccccc3)C(=O)[C@@H]2CC(=O)Nc2ccccc2)cc1,2,-2,0,-9,-6,18*
C[C@@H]1CN([C@@H](C)CO)C(=O)CCCn2nncc2CO[C@H]1CN(C)S(=O)(=O)c1ccc2c(c1)OCCCO2,0,-4,0,-5,7,20*!
O=C(c1ccccc1)c1ccc(OCCCN2CCCC2)cc1,-11,-2,nt,12,0,0
CC(C)NC(=O)Nc1cccc2c1O[C@@H](CN(C)Cc1ccccc1)[C@@H](C)CN([C@@H](C)CO)C2=O,-1,-3,0,9,1,nt
